Source: article PMC7340344 (Journal of medicinal chemistry, 2020)
Structures can show the parent of a compound that is named as a salt.

Each compound was assayed on Kasumi-1 leukemia cells (assay: Western blot of cellular histone acetylation). Settings: Kasumi-1 cells, 12h, 5 and 10 μM.
Format: cell-based
Outline: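 Kasumi-1 cells (10^6/well) were exposed to test compound at 0, 5 and 10 μM for 12 h. Total histones were extracted by kit, and 2 μg per lane were separated by SDS-PAGE and transferred to PVDF. Blots were probed with antibodies to H3K9Ac, H3K18Ac, H3K27Ac and total H3, then with an anti-rabbit IgG secondary.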

Row | Compound | cellular acetylation of histone H3K9, H3K18 and H3K27
1 | NCc1ccc(-c2cc(CNCC3CCNCC3)sc2-c2ccc(CN)cc2)cc1 [Compound 28, ((5-(((Piperidin-4-ylmethyl)amino)methyl)thiophene-2,3-diyl)bis(4,1-phenylene))dimethanamine hydrochloride] | no significant activity

These compounds were tested against LSD1 (Homo sapiens, UniProt O60341) (assay: Inhibition of LSD1). Settings: not given.
Format: biochemical

Row | inhibition of LSD1 activity at 50 μM | Compound
2 | did not significantly inhibit | CC(C)(C)c1ccc(-c2cc(C(=O)NCC3CCNCC3)sc2-c2ccc(C(C)(C)C)cc2)cc1 [Compound 1, 4,5-bis(4-(tert-Butyl)phenyl)-N-(piperidin-4-ylmethyl)thiophene-2-carboxamide hydrochloride]

The compounds below were run against T1, HAT domain of human p300 (Homo sapiens, UniProt Q09472) (assay: Inhibition of p300-HAT). Settings: not given.
T1 sequence (Q09472 1195-1673): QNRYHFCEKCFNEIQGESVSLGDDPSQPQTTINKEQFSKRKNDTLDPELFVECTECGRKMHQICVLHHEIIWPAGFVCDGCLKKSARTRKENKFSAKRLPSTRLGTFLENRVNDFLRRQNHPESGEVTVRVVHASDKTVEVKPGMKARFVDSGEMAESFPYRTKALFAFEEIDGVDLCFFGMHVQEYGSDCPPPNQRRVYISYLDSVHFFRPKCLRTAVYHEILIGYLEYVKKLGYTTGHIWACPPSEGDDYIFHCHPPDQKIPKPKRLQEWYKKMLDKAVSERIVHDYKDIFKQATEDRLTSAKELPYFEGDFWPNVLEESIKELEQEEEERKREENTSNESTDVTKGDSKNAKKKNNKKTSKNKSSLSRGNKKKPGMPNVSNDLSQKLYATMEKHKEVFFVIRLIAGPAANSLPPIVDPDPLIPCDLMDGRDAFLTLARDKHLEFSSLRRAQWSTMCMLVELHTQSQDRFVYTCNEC
Format: biochemical

Row | IC50 [µM] | Compound
3 | 4.9 | CC(C)(C)c1ccc(-c2cc(CNCC3CCNCC3)oc2-c2ccc(C(C)(C)C)cc2)cc1 [Compound 34, 1-(4,5-bis(4-(tert-Butyl)phenyl)furan-2-yl)-N-(piperidin-4-ylmethyl)methanamine hydrochloride]
4 | 3 | c1cc(-c2ccc(-c3cc(CNCC4CCNCC4)oc3-c3ccc(-c4ccoc4)cc3)cc2)co1 [Compound 35, 1-(4,5-bis(4-(Furan-3-yl)phenyl)furan-2-yl)-N-(piperidin-4-ylmethyl)methanamine hydrochloride]

Same assay, conditions: ratio of p300 HAT IC50 to that of compound 12

Row | Compound | activity reduction as compared to 12
5 | CC(C)(C)c1ccc(-c2cc(CNC3CCNCC3)sc2-c2ccc(C(C)(C)C)cc2)cc1 [Compound 14, N-((4,5-bis(4-(tert-Butyl)phenyl)thiophen-2-yl)methyl)piperidin-4-amine hydrochloride] | ~ 8 fold
6 | CC(C)(C)c1ccc(-c2sc(CNCC3CCNCC3)c(Br)c2-c2ccc(C(C)(C)C)cc2)cc1 [Compound 33, 1-(3-Bromo-4,5-bis(4-(tert-butyl)phenyl)thiophen-2-yl)-N-(piperidin-4-ylmethyl)methanamine hydrochloride] | ~ 3 fold
7 | CC(C)(C)c1ccc(-c2cc(CNCCC3CCNCC3)sc2-c2ccc(C(C)(C)C)cc2)cc1 [Compound 15, N-((4,5-bis(4-(tert-Butyl)phenyl)thiophen-2-yl)methyl)-2-(piperidin-4-yl)ethanamine hydrochloride] | ~3 fold
8 | CC(C)(C)c1ccc(-c2cc(CNCC3CCNCC3)sc2-c2ccc(CN)cc2)cc1 [Compound 26, 1-(5-(4-(Aminomethyl)phenyl)-4-(4-(tert-butyl)phenyl)thiophen-2-yl)-N-(piperidin-4-ylmethyl)methanamine hydrochloride] | ~ 3 fold
9 | CC(C)(C)c1ccc(-c2nc(CNCC3CCNCC3)sc2-c2ccc(C(C)(C)C)cc2)cc1 [Compound 37, 1-(4,5-bis(4-(tert-Butyl)phenyl)thiazol-2-yl)-N-(piperidin-4-ylmethyl)methanamine hydrochloride] | more than 13 fold

Same assay, conditions: read-out: % inhibition at 10 μM, compound at 10 μM

Row | Compound | inhibition at 10 µM [%]
10 | CC(C)(C)c1ccc(-c2sc(C(=O)NCC3CCNCC3)cc2-c2ccoc2)cc1 [Compound 8, 5-(4-(tert-Butyl)phenyl)-4-(furan-3-yl)-N-(piperidin-4-ylmethyl)thiophene-2-carboxamide hydrochloride] | ~30
11 | CC(C)(C)c1ccc(-c2sc(C(=O)NCC3CCNCC3)cc2-c2cccnc2)cc1 [Compound 9, 5-(4-(tert-Butyl)phenyl)-N-(piperidin-4-ylmethyl)-4-(pyridin-3-yl)thiophene-2-carboxamide hydrochloride] | ~30

Same assay, conditions: removal of the carbonyl group

Row | Compound | activity reduction as compared to 3
12 | COc1ccc(-c2ccc(-c3cc(CNCC4CCNCC4)sc3-c3ccc(-c4ccc(OC)cc4)cc3)cc2)cc1 [Compound 10, 1-(4,5-bis(4’-Methoxy-[1,1’-biphenyl]-4-yl)thiophen-2-yl)-N-(piperidin-4-ylmethyl)methanamine hydrochloride] | ~ 50%

Same assay, conditions: tested up to 10 μM

Row | Compound | inhibitory activity against p300 HAT (in words)
13 | NCc1ccc(-c2cc(CNCC3CCNCC3)sc2-c2ccc(CN)cc2)cc1 [Compound 28, ((5-(((Piperidin-4-ylmethyl)amino)methyl)thiophene-2,3-diyl)bis(4,1-phenylene))dimethanamine hydrochloride] | inactive
14 | OCc1ccc(-c2cc(CNCC3CCNCC3)sc2-c2ccc(CO)cc2)cc1 [Compound 29, ((5-(((Piperidin-4-ylmethyl)amino)methyl)thiophene-2,3-diyl)bis(4,1-phenylene))dimethanol hydrochloride] | weak inhibitor
15 | COc1ccc(-c2cc(CNCC3CCNCC3)sc2-c2ccc(OC)c(OC)c2)cc1OC [Compound 31, 1-(4,5-bis(3,4-Dimethoxyphenyl)thiophen-2-yl)-N-(piperidin-4-ylmethyl)methanamine hydrochloride] | Lack of inhibition
16 | CC(C)(C)c1ccc(-c2cc(CN3CCOCC3)sc2-c2ccc(C(C)(C)C)cc2)cc1 [Compound 19, 4-((4,5-bis(4-(tert-Butyl)phenyl)thiophen-2-yl)methyl)morpholine hydrochloride] | Loss of activity
17 | CC(C)(C)c1ccc(-c2csc(C(=O)NCC3CCNCC3)n2)cc1 [Compound 39, 4-(4-(tert-Butyl)phenyl)-N-(piperidin-4-ylmethyl)thiazole-2-carboxamide hydrochloride] | Loss of activity
18 | CC(C)(C)c1ccc(-c2cc(COCC3CCNCC3)sc2-c2ccc(C(C)(C)C)cc2)cc1 [Compound 13, 4-(((4,5-bis(4-(tert-Butyl)phenyl)thiophen-2-yl)methoxy)methyl)piperidine hydrochloride] | complete loss of inhibitory activity
19 | CC(C)(C)c1ccc(-c2cc(CN3CCNCC3)sc2-c2ccc(C(C)(C)C)cc2)cc1 [Compound 18, 1-((4,5-bis(4-(tert-Butyl)phenyl)thiophen-2-yl)methyl)piperazine hydrochloride] | Loss of activity
20 | CC(C)(C)c1ccc(-c2sc(CNCC3CCNCC3)cc2-c2ccc(CN)cc2)cc1 [Compound 27, 1-(4-(4-(Aminomethyl)phenyl)-5-(4-(tert-butyl)phenyl)thiophen-2-yl)-N-(piperidin-4-ylmethyl)-methanamine hydrochloride] | major activity loss
21 | CC(C)(C)c1ccc(-c2sc(C(=O)NCC3CCNCC3)cc2-c2ccc(CN3CCNCC3)cc2)cc1 [Compound 7, 5-(4-(tert-Butyl)phenyl)-4-(4-(piperazin-1-ylmethyl)phenyl)-N-(piperidin-4-ylmethyl)thiophene-2-carboxamide hydrochloride] | almost inactive
22 | c1ccc(-c2cccc(-c3cc(CNCC4CCNCC4)sc3-c3cccc(-c4ccccc4)c3)c2)cc1 [Compound 32, 1-(4,5-di([1,1’-Biphenyl]-3-yl)thiophen-2-yl)-N-(piperidin-4-ylmethyl)methanamine hydrochloride] | Lack of inhibition
23 | c1cc(-c2cc(CNCC3CCNCC3)sc2-c2ccoc2)co1 [Compound 30, 1-(4,5-di(Furan-3-yl)thiophen-2-yl)-N-(piperidin-4-ylmethyl)methanamine hydrochloride] | very low activity
24 | N-((5,6-bis(4-(Furan-3-yl)phenyl)pyrazin-2-yl)methyl)piperidin-4-amine hydrochloride [Compound 40] | significantly less active than its thiophene analog 11
25 | CCCCc1ccc(-c2cc(CNCC3CCNCC3)sc2-c2ccc(CCCC)cc2)cc1 [Compound 23, 1-(4,5-bis(4-Butylphenyl)thiophen-2-yl)-N-(piperidin-4-ylmethyl)methanamine hydrochloride] | Loss of activity
26 | CC(C)(C)c1ccc(-c2csc(CNCC3CCNCC3)n2)cc1 [Compound 38, 1-(4-(4-(tert-Butyl)phenyl)thiazol-2-yl)-N-(piperidin-4-ylmethyl)methanamine hydrochloride] | Loss of activity

Each compound was assayed against T2, p300 HAT and histone H4 (Homo sapiens, UniProt Q09472) (assay: Alpha assay, binding between p300 HAT and histone H4 peptide). Settings: not given.
T2 sequence (Q09472 1287-1663 limits assumed): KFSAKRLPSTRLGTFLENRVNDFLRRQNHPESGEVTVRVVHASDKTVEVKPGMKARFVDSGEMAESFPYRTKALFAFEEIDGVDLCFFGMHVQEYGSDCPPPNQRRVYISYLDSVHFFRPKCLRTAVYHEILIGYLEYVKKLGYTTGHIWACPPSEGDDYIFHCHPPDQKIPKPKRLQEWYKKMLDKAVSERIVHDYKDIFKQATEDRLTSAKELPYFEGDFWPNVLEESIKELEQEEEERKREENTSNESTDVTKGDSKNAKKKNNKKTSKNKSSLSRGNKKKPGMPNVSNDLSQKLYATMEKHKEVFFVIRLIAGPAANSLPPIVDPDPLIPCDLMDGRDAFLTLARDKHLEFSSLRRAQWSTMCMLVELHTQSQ

Row | Compound | effect on binding between p300 HAT and histone H4 (in words)
27 | NCc1ccc(-c2cc(CNCC3CCNCC3)sc2-c2ccc(CN)cc2)cc1 [Compound 28, ((5-(((Piperidin-4-ylmethyl)amino)methyl)thiophene-2,3-diyl)bis(4,1-phenylene))dimethanamine hydrochloride] | not interfered
